# From ChEMBL document CHEMBL1133614, “Novel radiotracers for imaging the serotonin transporter by positron emission tomography: synthesis, radiosynthesis, and in vitro and ex vivo evaluation of (11)C-labeled 2-(phenylthio)araalkylamines” (J Med Chem, 2000)
# What was measured:
# [1] = Half-life of washout rate of radioactivity from the cerebellum.; format: ADME, tissue-based
# Outline: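 Rats received the 11C tracer by tail vein (3-30 MBq, 350-450 ng, buffered saline), 3 per time point. Cerebellar radioactivity (%ID/g) was followed over time after injection, and the half-life of its washout was derived from that time course.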
# Rattus norvegicus [2] = species on record: Rattus norvegicus; assay: Biodistribution of radioactivity in rat hippocampus upon Tail-Vein injection of [11C]-labeled compound after 5 min; format: ADME, organism-based; details: in vivo, iv
# Rattus norvegicus [3] = species on record: Rattus norvegicus; assay: Biodistribution of radioactivity in rat hypothalamus upon Tail-Vein injection of [11C]-labeled compound after 5 min; format: ADME, organism-based; details: in vivo, iv
# [4] = target: Sodium-dependent serotonin transporter (Homo sapiens, UniProt P31645); assay: In vitro binding affinity on cloned Serotonin transporter
# Outline: (§1)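 Competition binding in triplicate on membranes from cloned human transporters. Radioligands: SERT [3H]paroxetine 0.2 nM with 10.3 µg protein, NET [3H]nisoxetine 1.0 nM with 16.9 µg, DAT [3H]WIN 35,428 1.0 nM with 6.2 µg. Buffer 50 mM Tris-Cl pH 7.4 with 150 mM NaCl/5 mM KCl (SERT, NET) or 100 mM NaCl (DAT). Incubated 40 min at 37 °C, then filtered on PEI-soaked GF/B filters. Nonspecific binding set with duloxetine 1 µM (SERT), desipramine 10 µM (NET) or nomifensine 10 µM (DAT). IC50 from nonlinear fit; Ki by Cheng-Prusoff.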
# Rattus norvegicus [5] = species on record: Rattus norvegicus; assay: Biodistribution of radioactivity in rat hippocampus upon Tail-Vein injection of [11C]-labeled compound after 15 min; format: ADME, organism-based; details: in vivo, iv, 0.25 h
# Rattus norvegicus [6] = species on record: Rattus norvegicus; assay: Biodistribution of radioactivity in rat blood upon Tail-Vein injection of [11C]-labeled compound after 30 min upon; format: ADME, organism-based; details: in vivo, iv, 0.5 h
# Rattus norvegicus [7] = species on record: Rattus norvegicus; assay: Biodistribution of radioactivity in rat hippocampus upon Tail-Vein injection of [11C]-labeled compound after 30 min; format: ADME, organism-based; details: in vivo, iv, 0.5 h
# Rattus norvegicus [8] = species on record: Rattus norvegicus; assay: Biodistribution of radioactivity in rat striatum upon Tail-Vein injection of [11C]-labeled compound after 15 min; format: ADME, organism-based; details: in vivo, iv, 0.25 h
# Rattus norvegicus [9] = species on record: Rattus norvegicus; assay: Biodistribution of radioactivity in rat striatum upon Tail-Vein injection of [11C]-labeled compound after 60 min; format: ADME, organism-based; details: in vivo, iv, 1 h
# Rattus norvegicus [10] = species on record: Rattus norvegicus; assay: Biodistribution of radioactivity in rat thalamus upon Tail-Vein injection of [11C]-labeled compound after 30 min; format: ADME, organism-based; details: in vivo, iv, 0.5 h
# Rattus norvegicus [11] = species on record: Rattus norvegicus; assay: Biodistribution of radioactivity in rat cerebellum upon Tail-Vein injection of [11C]-labeled compound after 60 min; format: ADME, organism-based; details: in vivo, iv, 1 h
# Rattus norvegicus [12] = species on record: Rattus norvegicus; assay: Biodistribution of radioactivity in rat hippocampus upon Tail-Vein injection of [11C]-labeled compound after 60 min; format: ADME, organism-based; details: in vivo, iv, 1 h
# Rattus norvegicus [13] = species on record: Rattus norvegicus; assay: Biodistribution of radioactivity in rat blood upon Tail-Vein injection of [11C]-labeled compound after 60 min; format: ADME, organism-based; details: in vivo, iv, 1 h
# [14] = target: Sodium-dependent noradrenaline transporter (Homo sapiens, UniProt P23975); assay: In vitro binding affinity on cloned Norepinephrine transporter
# Outline: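 Competition binding in triplicate on membranes from cloned human transporters. Buffer 50 mM Tris-Cl pH 7.4 with 150 mM NaCl/5 mM KCl (SERT, NET) or 100 mM NaCl (DAT). Incubated 40 min at 37 °C, then filtered on PEI-soaked GF/B filters. Nonspecific binding set with duloxetine 1 µM (SERT), desipramine 10 µM (NET) or nomifensine 10 µM (DAT). IC50 from nonlinear fit; Ki by Cheng-Prusoff.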
# Rattus norvegicus [15] = species on record: Rattus norvegicus; assay: Biodistribution of radioactivity in rat hypothalamus upon Tail-Vein injection of [11C]-labeled compound after 60 min; format: ADME, organism-based; details: in vivo, iv, 1 h
# Rattus norvegicus [16] = species on record: Rattus norvegicus; assay: Biodistribution of radioactivity in rat striatum upon Tail-Vein injection of [11C]-labeled compound after 5 min; format: ADME, organism-based; details: in vivo, iv
# Rattus norvegicus [17] = species on record: Rattus norvegicus; assay: Biodistribution of radioactivity in rat cerebellum upon Tail-Vein injection of [11C]-labeled compound after 30 min; format: ADME, organism-based; details: in vivo, iv, 0.5 h
# [18] = target: Sodium-dependent dopamine transporter (Homo sapiens, UniProt Q01959); assay: In vitro binding affinity on cloned Dopamine transporter; outline: as §1
# Rattus norvegicus [19] = species on record: Rattus norvegicus; assay: Biodistribution of radioactivity in rat cortex upon Tail-Vein injection of [11C]-labeled compound after 15 min; format: ADME, organism-based; details: in vivo, iv, 0.25 h
# Rattus norvegicus [20] = species on record: Rattus norvegicus; assay: Biodistribution of radioactivity in rat cortex upon Tail-Vein injection of [11C]-labeled compound after 60 min; format: ADME, organism-based; details: in vivo, iv, 1 h
# Rattus norvegicus [21] = species on record: Rattus norvegicus; assay: Biodistribution of radioactivity in rat blood upon Tail-Vein injection of [11C]-labeled compound after 15 min; format: ADME, organism-based; details: in vivo, iv, 0.25 h
# Rattus norvegicus [22] = species on record: Rattus norvegicus; assay: Biodistribution of radioactivity in rat hypothalamus upon Tail-Vein injection of [11C]-labeled compound after 30 min; format: ADME, organism-based; details: in vivo, iv, 0.5 h
# Rattus norvegicus [23] = species on record: Rattus norvegicus; assay: Biodistribution of radioactivity in rat cortex upon Tail-Vein injection of [11C]-labeled compound after 5 min; format: ADME, organism-based; details: in vivo, iv
# Rattus norvegicus [24] = species on record: Rattus norvegicus; assay: Biodistribution of radioactivity in rat cerebellum upon Tail-Vein injection of [11C]-labeled compound after 5 min; format: ADME, organism-based; details: in vivo, iv
# Rattus norvegicus [25] = species on record: Rattus norvegicus; assay: Biodistribution of radioactivity in rat thalamus upon Tail-Vein injection of [11C]-labeled compound after 15 min; format: ADME, organism-based; details: in vivo, iv, 0.25 h
# Rattus norvegicus [26] = species on record: Rattus norvegicus; assay: Biodistribution of radioactivity in rat blood upon Tail-Vein injection of [11C]-labeled compound after 5 min; format: ADME, organism-based; details: in vivo, iv
# Rattus norvegicus [27] = species on record: Rattus norvegicus; assay: Biodistribution of radioactivity in rat thalamus upon Tail-Vein injection of [11C]-labeled compound after 60 min; format: ADME, organism-based; details: in vivo, iv, 1 h
# Rattus norvegicus [28] = species on record: Rattus norvegicus; assay: Biodistribution of radioactivity in rat cortex upon Tail-Vein injection of [11C]-labeled compound after 30 min; format: ADME, organism-based; details: in vivo, iv, 0.5 h
# Rattus norvegicus [29] = species on record: Rattus norvegicus; assay: Biodistribution of radioactivity in rat hypothalamus upon Tail-Vein injection of [11C]-labeled compound after 15 min; format: ADME, organism-based; details: in vivo, iv, 0.25 h
# Rattus norvegicus [30] = species on record: Rattus norvegicus; assay: Biodistribution of radioactivity in rat striatum upon Tail-Vein injection of [11C]-labeled compound after 30 min; format: ADME, organism-based; details: in vivo, iv, 0.5 h
# Rattus norvegicus [31] = species on record: Rattus norvegicus; assay: Biodistribution of radioactivity in rat thalamus upon Tail-Vein injection of [11C]-labeled compound after 5 min; format: ADME, organism-based; details: in vivo, iv
# [32] = Log P at pH 7.4; format: physicochemical; details: buffer, read-out: logD
# Outline: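 Partition of the radiolabelled compound between 1-octanol and 0.02 M phosphate buffer at pH 7.4.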
# Rattus norvegicus [33] = species on record: Rattus norvegicus; assay: Biodistribution of radioactivity in rat cerebellum upon Tail-Vein injection of [11C]-labeled compound after 15 min; format: ADME, organism-based; details: in vivo, iv, 0.25 h
# Sodium-dependent noradrenaline transporter, sequence (P23975 whole entry): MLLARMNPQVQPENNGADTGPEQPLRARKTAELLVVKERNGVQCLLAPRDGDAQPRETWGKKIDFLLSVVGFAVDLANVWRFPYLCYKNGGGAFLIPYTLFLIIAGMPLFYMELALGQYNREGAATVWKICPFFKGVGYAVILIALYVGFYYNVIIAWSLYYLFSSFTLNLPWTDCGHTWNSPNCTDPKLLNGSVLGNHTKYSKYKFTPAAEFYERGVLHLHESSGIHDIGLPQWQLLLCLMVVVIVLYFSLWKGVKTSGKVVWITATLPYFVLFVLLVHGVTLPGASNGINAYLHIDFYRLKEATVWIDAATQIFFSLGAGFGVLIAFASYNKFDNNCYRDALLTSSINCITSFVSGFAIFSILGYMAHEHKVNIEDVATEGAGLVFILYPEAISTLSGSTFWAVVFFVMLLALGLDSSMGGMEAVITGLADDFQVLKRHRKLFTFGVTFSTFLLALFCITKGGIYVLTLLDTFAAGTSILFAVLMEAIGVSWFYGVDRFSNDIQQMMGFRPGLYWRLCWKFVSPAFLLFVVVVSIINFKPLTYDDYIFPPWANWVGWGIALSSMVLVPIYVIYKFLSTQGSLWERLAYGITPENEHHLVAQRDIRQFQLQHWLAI
# Sodium-dependent dopamine transporter, sequence (Q01959 whole entry): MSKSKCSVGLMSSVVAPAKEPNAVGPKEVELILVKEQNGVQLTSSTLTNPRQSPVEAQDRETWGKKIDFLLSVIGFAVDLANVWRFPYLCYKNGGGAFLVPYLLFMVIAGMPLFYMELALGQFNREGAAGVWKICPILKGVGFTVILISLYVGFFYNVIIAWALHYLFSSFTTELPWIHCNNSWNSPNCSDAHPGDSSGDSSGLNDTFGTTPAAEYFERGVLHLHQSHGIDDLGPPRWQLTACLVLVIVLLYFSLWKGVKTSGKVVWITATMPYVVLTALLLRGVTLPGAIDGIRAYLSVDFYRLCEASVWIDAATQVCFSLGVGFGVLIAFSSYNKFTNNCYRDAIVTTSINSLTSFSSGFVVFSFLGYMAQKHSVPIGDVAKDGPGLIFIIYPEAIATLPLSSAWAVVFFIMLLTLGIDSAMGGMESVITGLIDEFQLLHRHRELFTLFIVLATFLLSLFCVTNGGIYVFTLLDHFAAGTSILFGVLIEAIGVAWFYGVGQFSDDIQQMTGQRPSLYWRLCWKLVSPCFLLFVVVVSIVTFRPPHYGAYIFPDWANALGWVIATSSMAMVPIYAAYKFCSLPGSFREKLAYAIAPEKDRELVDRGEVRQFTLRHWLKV
# Sodium-dependent serotonin transporter, sequence (P31645 whole entry): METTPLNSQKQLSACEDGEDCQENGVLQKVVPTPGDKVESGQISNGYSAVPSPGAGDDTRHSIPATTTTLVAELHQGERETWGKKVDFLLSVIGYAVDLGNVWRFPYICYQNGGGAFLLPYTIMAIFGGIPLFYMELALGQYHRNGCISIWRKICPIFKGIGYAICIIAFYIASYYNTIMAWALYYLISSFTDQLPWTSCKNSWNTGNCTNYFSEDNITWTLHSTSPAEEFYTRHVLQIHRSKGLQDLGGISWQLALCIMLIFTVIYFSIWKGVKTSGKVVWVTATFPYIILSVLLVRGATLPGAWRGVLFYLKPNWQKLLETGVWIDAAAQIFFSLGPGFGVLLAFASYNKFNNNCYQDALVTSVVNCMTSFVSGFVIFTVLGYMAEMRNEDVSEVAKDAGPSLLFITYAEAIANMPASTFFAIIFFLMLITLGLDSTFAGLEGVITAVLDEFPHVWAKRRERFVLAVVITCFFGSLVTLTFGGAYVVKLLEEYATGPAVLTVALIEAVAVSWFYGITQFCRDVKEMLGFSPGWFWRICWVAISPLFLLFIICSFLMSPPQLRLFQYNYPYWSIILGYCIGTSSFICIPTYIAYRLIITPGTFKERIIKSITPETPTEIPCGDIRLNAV
smiles,measurement,setting,value
CN(C)Cc1ccccc1Sc1ccc(C(F)(F)F)cc1N,T1/2,[1],32.3 min
same,ID/g,Rattus norvegicus [2],0.92%
same,ID/g,Rattus norvegicus [3],1.02%
same,Ki,[4],0.33 nM
same,ID/g,Rattus norvegicus [5],0.91%
same,ID/g,Rattus norvegicus [6],0.21%
same,ID/g,Rattus norvegicus [7],0.88%
same,ID/g,Rattus norvegicus [8],1.02%
same,ID/g,Rattus norvegicus [9],0.72%
same,ID/g,Rattus norvegicus [10],1.07%
same,ID/g,Rattus norvegicus [11],0.28%
same,ID/g,Rattus norvegicus [12],0.75%
same,ID/g,Rattus norvegicus [13],0.12%
same,Ki,[14],1200 nM
same,ID/g,Rattus norvegicus [15],0.99%
same,ID/g,Rattus norvegicus [16],1.05%
same,ID/g,Rattus norvegicus [17],0.47%
same,Ki,[18],2040 nM
same,ID/g,Rattus norvegicus [19],1.06%
same,ID/g,Rattus norvegicus [20],0.69%
same,ID/g,Rattus norvegicus [21],0.21%
same,ID/g,Rattus norvegicus [22],1.23%
same,ID/g,Rattus norvegicus [23],1.09%
same,ID/g,Rattus norvegicus [24],0.92%
same,ID/g,Rattus norvegicus [25],1.06%
same,ID/g,Rattus norvegicus [26],0.35%
same,ID/g,Rattus norvegicus [27],0.89%
same,ID/g,Rattus norvegicus [28],0.98%
same,ID/g,Rattus norvegicus [29],1.17%
same,ID/g,Rattus norvegicus [30],0.99%
same,ID/g,Rattus norvegicus [31],1.07%
same,logD,[32],3.77
same,ID/g,Rattus norvegicus [33],0.7%
CN(C)Cc1ccccc1Sc1ccc(Cl)cc1N,T1/2,[1],25.4 min
same,ID/g,Rattus norvegicus [2],1.06%
same,ID/g,Rattus norvegicus [3],1.36%
same,Ki,[4],0.27 nM
same,ID/g,Rattus norvegicus [5],1.12%
same,ID/g,Rattus norvegicus [6],0.14%
same,ID/g,Rattus norvegicus [7],1.04%
same,ID/g,Rattus norvegicus [8],1.34%
same,ID/g,Rattus norvegicus [9],0.79%
same,ID/g,Rattus norvegicus [10],1.65%
same,ID/g,Rattus norvegicus [11],0.23%
same,ID/g,Rattus norvegicus [12],0.74%
same,ID/g,Rattus norvegicus [13],0.08%
same,Ki,[14],230 nM
same,ID/g,Rattus norvegicus [15],1.19%
same,ID/g,Rattus norvegicus [16],1.36%
same,ID/g,Rattus norvegicus [17],0.47%
same,Ki,[18],115 nM
same,ID/g,Rattus norvegicus [19],1.33%
same,ID/g,Rattus norvegicus [20],0.73%
same,ID/g,Rattus norvegicus [21],0.28%
same,ID/g,Rattus norvegicus [22],1.47%
same,ID/g,Rattus norvegicus [23],1.39%
same,ID/g,Rattus norvegicus [24],1.03%
same,ID/g,Rattus norvegicus [25],1.54%
same,ID/g,Rattus norvegicus [26],0.39%
same,ID/g,Rattus norvegicus [27],1.24%
same,ID/g,Rattus norvegicus [28],1.14%
same,ID/g,Rattus norvegicus [29],1.48%
same,ID/g,Rattus norvegicus [30],1.17%
same,ID/g,Rattus norvegicus [31],1.43%
same,logD,[32],3.55
same,ID/g,Rattus norvegicus [33],0.75%
